According to ChEMBL document CHEMBL4138314, “Synthesis and Evaluation of N-Phenyl-3-sulfamoyl-benzamide Derivatives as Capsid Assembly Modulators Inhibiting Hepatitis B Virus (HBV)” (J Med Chem, 2018):
Active and inactive are the calls of the source. The rule behind the calls is not given here.

Tests used:
[1] = Plasma concentration in humanized mouse at 200 mg/kg, sc after 24 hrs by LC-MS/MS analysis; assay type: ADME, organism-based
[2] = Cmax in humanized mouse at 50 mg/kg, sc for 8 days measured on day 8 post last dose by LC-MS/MS analysis; assay type: ADME, organism-based; set-up: dose 50 mg/kg, route subcutaneous; conditions: in vivo
[3] = Plasma concentration in humanized mouse at 50 mg/kg, sc after 24 hrs by LC-MS/MS analysis; assay type: ADME, organism-based
Hepatitis B virus = test: Antiviral activity against Hepatitis B virus infected in human HepG2.117 cells assessed as inhibition of viral DNA level after 3 days by real time PCR; assay type: functional, organism-based; conditions: HepG2.117, 72 h
[4] = Drug metabolism in human liver microsomes at 1 uM after 15 mins by LC-MS/MS analysis; assay type: ADME, microsome; conditions: read-out: Drug metabolism
Outline: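 Compound incubated 15 min with human or mouse liver microsomes; stability expressed as percent turnover (metabolised) at 15 min.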

HepG2 = test: Cytotoxicity against human HepG2 cells after 4 to 6 days by resazurin assay; assay type: cell-based; conditions: hepg2
[5] = Clearance in C57BL/6 mouse at 2.5 mg/kg, iv by LC-MS/MS analysis; assay type: ADME, organism-based; conditions: in vivo
Outline: (§1)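 Single-dose PK in C57BL/6 mice after intravenous or oral dosing, with oral doses of 10 and 50 mg/kg; plasma clearance and volume of distribution taken from the i.v. arm.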

[6] = Half life in C57BL/6 mouse at 2.5 mg/kg, iv by LC-MS/MS analysis; assay type: ADME, organism-based; conditions: in vivo; outline: as §1
[7] = Half life in C57BL/6 mouse at 50 mg/kg, sc by LC-MS/MS analysis; assay type: ADME, organism-based; conditions: in vivo
[8] = Cmax in C57BL/6 mouse at 10 mg/kg, po by LC-MS/MS analysis; assay type: ADME, organism-based; set-up: dose 10 mg/kg, route oral; conditions: in vivo
[9] = Cmax in C57BL/6 mouse at 50 mg/kg, sc by LC-MS/MS analysis; assay type: ADME, organism-based; set-up: dose 50 mg/kg, route subcutaneous; conditions: in vivo
[10] = Tmax in C57BL/6 mouse at 50 mg/kg, sc by LC-MS/MS analysis; assay type: ADME, organism-based; conditions: in vivo
Outline: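 C57BL/6 mice dosed subcutaneously at 50 mg/kg to bypass first-pass metabolism; plasma and liver levels sampled 24 h after dosing.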

[11] = AUC (0 to last) in C57BL/6 mouse at 2.5 mg/kg, iv by LC-MS/MS analysis; assay type: ADME, organism-based; set-up: dose 2.5 mg/kg, route intravenous, time 0 - last; conditions: in vivo
[12] = AUC (0 to last) in C57BL/6 mouse at 50 mg/kg, po by LC-MS/MS analysis; assay type: ADME, organism-based; set-up: dose 50 mg/kg, route oral, time 0 - last; conditions: in vivo; outline: as §1
[13] = biological target: T1, 5-hydroxytryptamine receptor 2B (Homo sapiens, UniProt P41595); test: Antagonist activity at 5-HT2B (unknown origin); assay type: functional
Outline: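 Receptor/ion channel/transporter panel of 80 targets screened at 10 µM, giving percent effect at 5-HT2B; follow-up 5-HT2B functional testing in agonist and antagonist modes, with antagonist IC50 determined.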

[14] = Inhibition of sodium channel (unknown origin); set-up: species or system Homo sapiens
[15] = Inhibition of calcium channel (unknown origin); set-up: species or system Homo sapiens
[16] = biological target: Voltage-gated inwardly rectifying potassium channel KCNH2 (Homo sapiens, UniProt Q12809); test: Inhibition of human ERG
hERG = hERG (Homo sapiens, UniProt Q12809); test: Inhibition of human ERG at 3 uM by automated patch clamp assay (reference value: 14%)
Cytochrome P450 2C9 = Cytochrome P450 2C9 (Homo sapiens, UniProt P11712); test: Inhibition of CYP2C9 (unknown origin); assay type: ADME
Cytochrome P450 2D6 = Cytochrome P450 2D6 (Homo sapiens, UniProt P10635); test: Inhibition of CYP2D6 (unknown origin); assay type: ADME
Cytochrome P450 3A4 = Cytochrome P450 3A4 (Homo sapiens, UniProt P08684); test: Inhibition of CYP3A4 (unknown origin); assay type: ADME
[17] = Unbound fraction in human plasma; assay type: ADME, cell-free
[18] = Drug uptake in C57BL/6 mouse plasma at 50 mg/kg, sc after 24 hrs by LC-MS/MS analysis; assay type: ADME, organism-based
Outline: (§2)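 C57BL/6 mice dosed subcutaneously once at 50 mg/kg, given to bypass first-pass metabolism; compound measured in plasma (ng/mL) and liver (ng/g) 24 h after dosing.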

[19] = Drug uptake in C57BL/6 mouse liver at 50 mg/kg, sc after 24 hrs by LC-MS/MS analysis; assay type: ADME, organism-based; conditions: read-out: Drug uptake; outline: as §2
[20] = Cmax in humanized mouse at 50 mg/kg, sc measured on day 1 post dose by LC-MS/MS analysis; assay type: ADME, organism-based; set-up: dose 50 mg/kg, route subcutaneous; conditions: in vivo
[21] = Tmax in humanized mouse at 200 mg/kg, sc measured on day 1 post dose by LC-MS/MS analysis; assay type: ADME, organism-based; conditions: in vivo
[22] = AUC (0 to 24 hrs) in humanized mouse at 200 mg/kg, sc for 8 days measured on day 8 post last dose by LC-MS/MS analysis; assay type: ADME, organism-based; set-up: time < 24 hr, dose 200 mg/kg, route subcutaneous; conditions: in vivo
[23] = AUC (0 to infinity) in humanized mouse at 50 mg/kg, sc measured on day 1 post dose by LC-MS/MS analysis; assay type: ADME, organism-based; set-up: dose 50 mg/kg, time infinity, route subcutaneous; conditions: in vivo
[24] = AUC (0 to infinity) in humanized mouse at 50 mg/kg, sc for 8 days measured on day 8 post last dose by LC-MS/MS analysis; assay type: ADME, organism-based; set-up: dose 50 mg/kg, time infinity, route subcutaneous; conditions: in vivo
[25] = Half life in humanized mouse at 50 mg/kg, sc measured on day 1 post dose by LC-MS/MS analysis; assay type: ADME, organism-based; conditions: in vivo
[26] = Half life in humanized mouse at 50 mg/kg, sc for 8 days measured on day 8 post last dose by LC-MS/MS analysis; assay type: ADME, organism-based; conditions: in vivo
[27] = Half life in humanized mouse at 200 mg/kg, sc for 8 days measured on day 8 post last dose by LC-MS/MS analysis; assay type: ADME, organism-based; conditions: in vivo
[28] = Drug uptake in humanized mouse liver at 200 mg/kg, sc after 24 hrs by LC-MS/MS analysis; assay type: ADME, organism-based; conditions: read-out: Drug uptake
Outline: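 Uninfected humanized mice given 50 or 200 mg/kg subcutaneously once daily as a methocel suspension for 8 days; liver concentration measured 24 h after dosing.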

Mus musculus = test: Hepatotoxicity in chimeric mouse with humanized liver infected with HBV genotype D assessed as decrease in human albumin level in mouse serum at 200 mg/kg, sc qd for 28 days; assay type: toxicity, organism-based; conditions: in vivo, 672 h
Outline: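 Cytotoxicity to human hepatocytes was judged in HBV genotype D-infected chimeric mice (≥70% human hepatocyte replacement) by tracking serum human albumin over time. Dosing was once daily for 28 days at 200 mg/kg s.c., with oral saline and oral entecavir 0.03 mg/kg as controls.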

HBV genotype D = test: Antiviral activity against HBV genotype D infected in chimeric mouse with humanized liver assessed as reduction in HBeAg level at 200 mg/kg, sc qd for 28 days; assay type: functional, organism-based; conditions: hepatitis B virus genotype D
Outline: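 HBV genotype D-infected humanized-liver chimeric mice (≥70% human hepatocyte replacement) were dosed once daily for 28 days at 200 mg/kg s.c., with oral saline and oral entecavir 0.03 mg/kg as controls. Serum HBeAg and HBsAg were followed over the study.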

[29] = biological target: Core antigen (Hepatitis B virus) (UniProt Q03732); test: Induction of HBV Maleimidyl BoDIPY-FL-labeled capsid Cp*150 mutant aggregation incubated for 30 mins measured every 10 secs for 30 mins by fluorescence quenching assay
[30] = biological target: T1, 5-hydroxytryptamine receptor 2B; test: Agonist activity at 5-HT2B (unknown origin); assay type: functional
[31] = Drug metabolism in human primary hepatocytes assessed as cleavage of N-phenylamide; assay type: ADME, cell-based, Hepatocyte
Outline: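 Compound incubated with primary hepatocytes and checked for cleavage of the N-phenylamide bond.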

T1 sequence (P41595 whole entry): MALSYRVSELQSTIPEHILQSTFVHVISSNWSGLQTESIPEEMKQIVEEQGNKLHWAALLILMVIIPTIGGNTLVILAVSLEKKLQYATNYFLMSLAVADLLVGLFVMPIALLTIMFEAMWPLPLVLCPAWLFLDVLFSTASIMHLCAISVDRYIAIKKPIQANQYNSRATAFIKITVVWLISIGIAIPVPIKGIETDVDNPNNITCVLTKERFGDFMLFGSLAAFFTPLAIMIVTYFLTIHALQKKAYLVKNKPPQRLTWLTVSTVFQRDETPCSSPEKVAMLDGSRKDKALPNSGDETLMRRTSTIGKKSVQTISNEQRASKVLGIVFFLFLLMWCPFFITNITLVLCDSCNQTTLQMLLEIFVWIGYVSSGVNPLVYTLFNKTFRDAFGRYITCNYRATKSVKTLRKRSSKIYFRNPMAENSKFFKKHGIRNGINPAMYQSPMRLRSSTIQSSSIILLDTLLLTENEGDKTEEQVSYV
Cytochrome P450 3A4, sequence (P08684 whole entry): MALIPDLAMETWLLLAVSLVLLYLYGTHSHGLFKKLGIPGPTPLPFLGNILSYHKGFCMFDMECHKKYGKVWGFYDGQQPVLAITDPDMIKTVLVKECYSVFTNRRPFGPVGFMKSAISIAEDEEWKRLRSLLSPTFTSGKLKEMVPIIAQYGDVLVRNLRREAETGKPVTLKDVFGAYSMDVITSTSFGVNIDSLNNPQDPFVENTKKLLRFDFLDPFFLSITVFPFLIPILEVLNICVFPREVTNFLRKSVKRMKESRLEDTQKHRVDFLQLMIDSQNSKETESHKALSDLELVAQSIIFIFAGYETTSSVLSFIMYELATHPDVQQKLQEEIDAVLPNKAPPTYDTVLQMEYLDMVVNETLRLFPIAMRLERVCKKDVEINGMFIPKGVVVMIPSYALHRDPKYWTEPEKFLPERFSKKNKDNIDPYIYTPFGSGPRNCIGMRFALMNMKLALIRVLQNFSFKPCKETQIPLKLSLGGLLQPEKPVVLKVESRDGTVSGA
Cytochrome P450 2C9, sequence (P11712 whole entry): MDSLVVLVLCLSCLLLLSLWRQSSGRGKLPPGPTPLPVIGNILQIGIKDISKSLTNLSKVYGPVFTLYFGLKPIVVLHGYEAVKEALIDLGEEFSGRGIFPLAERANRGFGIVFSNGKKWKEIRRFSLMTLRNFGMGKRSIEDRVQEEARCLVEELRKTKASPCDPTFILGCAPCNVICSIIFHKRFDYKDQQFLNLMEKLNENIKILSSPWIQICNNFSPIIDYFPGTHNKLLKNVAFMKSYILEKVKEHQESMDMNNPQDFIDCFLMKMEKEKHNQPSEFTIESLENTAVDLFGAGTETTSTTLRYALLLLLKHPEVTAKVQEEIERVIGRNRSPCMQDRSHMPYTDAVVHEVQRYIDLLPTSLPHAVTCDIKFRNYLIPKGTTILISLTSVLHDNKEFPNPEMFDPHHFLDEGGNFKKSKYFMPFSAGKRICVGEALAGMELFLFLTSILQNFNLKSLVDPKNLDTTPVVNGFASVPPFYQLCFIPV
Core antigen (Hepatitis B virus), sequence (Q03732 as listed by the source): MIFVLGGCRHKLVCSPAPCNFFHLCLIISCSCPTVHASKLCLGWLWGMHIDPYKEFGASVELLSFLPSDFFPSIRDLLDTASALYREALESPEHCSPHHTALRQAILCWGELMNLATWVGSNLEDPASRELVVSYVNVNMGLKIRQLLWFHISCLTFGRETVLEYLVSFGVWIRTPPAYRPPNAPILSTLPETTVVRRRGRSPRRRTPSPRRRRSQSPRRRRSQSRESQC
Cytochrome P450 2D6, sequence (P10635 whole entry): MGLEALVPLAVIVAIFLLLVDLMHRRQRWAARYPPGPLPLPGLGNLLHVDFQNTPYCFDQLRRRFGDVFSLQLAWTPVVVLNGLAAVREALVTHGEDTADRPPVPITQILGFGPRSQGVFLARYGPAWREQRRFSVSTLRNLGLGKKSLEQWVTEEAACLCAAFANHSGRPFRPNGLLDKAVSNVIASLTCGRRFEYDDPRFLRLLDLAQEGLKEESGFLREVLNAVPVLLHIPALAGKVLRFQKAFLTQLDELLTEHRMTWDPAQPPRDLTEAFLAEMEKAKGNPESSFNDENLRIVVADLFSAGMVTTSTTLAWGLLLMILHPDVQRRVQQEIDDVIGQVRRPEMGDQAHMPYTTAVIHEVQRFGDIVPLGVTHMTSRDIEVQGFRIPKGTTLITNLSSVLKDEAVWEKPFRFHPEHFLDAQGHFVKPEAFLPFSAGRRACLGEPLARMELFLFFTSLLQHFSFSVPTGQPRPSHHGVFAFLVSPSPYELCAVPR
Voltage-gated inwardly rectifying potassium channel KCNH2, sequence (Q12809 whole entry): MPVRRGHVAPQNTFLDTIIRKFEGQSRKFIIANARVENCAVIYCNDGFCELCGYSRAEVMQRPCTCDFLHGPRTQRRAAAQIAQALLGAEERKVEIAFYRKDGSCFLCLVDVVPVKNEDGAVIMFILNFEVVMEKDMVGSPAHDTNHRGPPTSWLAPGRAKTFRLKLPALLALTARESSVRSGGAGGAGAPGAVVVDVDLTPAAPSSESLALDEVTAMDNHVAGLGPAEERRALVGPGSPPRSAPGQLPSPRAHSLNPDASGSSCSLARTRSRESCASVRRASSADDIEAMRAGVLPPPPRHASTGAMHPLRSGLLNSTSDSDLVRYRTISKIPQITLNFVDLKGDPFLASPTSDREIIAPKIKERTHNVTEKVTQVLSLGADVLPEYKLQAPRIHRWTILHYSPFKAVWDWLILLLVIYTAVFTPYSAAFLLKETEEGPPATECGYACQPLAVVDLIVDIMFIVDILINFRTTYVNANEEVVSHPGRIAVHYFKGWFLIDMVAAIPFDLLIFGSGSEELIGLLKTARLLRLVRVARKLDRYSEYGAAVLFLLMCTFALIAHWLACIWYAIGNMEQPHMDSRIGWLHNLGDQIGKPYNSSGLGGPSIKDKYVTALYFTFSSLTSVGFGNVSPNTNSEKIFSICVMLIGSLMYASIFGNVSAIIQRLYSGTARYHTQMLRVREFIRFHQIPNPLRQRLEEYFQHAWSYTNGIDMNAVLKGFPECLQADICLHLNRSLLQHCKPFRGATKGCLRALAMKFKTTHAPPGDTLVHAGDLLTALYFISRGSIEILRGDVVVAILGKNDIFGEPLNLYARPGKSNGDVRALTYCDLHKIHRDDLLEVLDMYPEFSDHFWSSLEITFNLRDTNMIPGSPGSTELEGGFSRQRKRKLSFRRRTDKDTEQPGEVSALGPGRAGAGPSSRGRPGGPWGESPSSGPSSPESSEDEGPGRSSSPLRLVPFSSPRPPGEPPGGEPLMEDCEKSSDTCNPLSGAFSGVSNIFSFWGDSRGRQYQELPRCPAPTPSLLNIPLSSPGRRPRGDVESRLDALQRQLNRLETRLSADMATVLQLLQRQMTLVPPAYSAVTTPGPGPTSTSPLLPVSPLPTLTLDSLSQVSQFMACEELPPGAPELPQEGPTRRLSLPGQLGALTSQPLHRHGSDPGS
hERG, sequence (Q12809 whole entry): as above

SMILES: Cc1cc(NC(=O)c2cccc(S(=O)(=O)N[C@H]3CCOC3)c2)ccc1F
- concentration at 24 h [1]: 1820 ng/mL
- Cmax [2]: 4380 ng/mL
- concentration at 24 h [3]: 167 ng/mL
- EC50 (Hepatitis B virus): 0.43 µM
- metabolised at 0.25 h, 1 µM [4]: 26%
- EC20 (HepG2): 10 to 30 µM
- clearance [5]: 34 mL/min/kg
- half-life [6]: 0.42 h
- half-life [7]: 5.3 h
- Cmax [8]: 1940 ng/mL
- Cmax [9]: 3370 ng/mL
- Tmax [10]: 1 h
- AUC(0-t) [11]: 1240 ng·h/mL
- AUC(0-t) [12]: 16400 ng·h/mL
- IC50 [13]: 4 to 5.6 µM
- IC50 [14]: > 10 µM
- IC50 [15]: > 10 µM
- IC50 [16]: > 10 µM
- inhibition at 3 µM (hERG): 31%
- IC50 (Cytochrome P450 2C9): > 10 µM
- IC50 (Cytochrome P450 2D6): > 10 µM
- IC50 (Cytochrome P450 3A4): > 10 µM
- fraction unbound [17]: 0.081
- concentration at 24 h [18]: 102 ng/mL
- concentration at 24 h [19]: 1300 ng/g
- Cmax [20]: 2190 ng/mL
- Tmax [21]: 0.8 h
- AUC at 24 h [22]: 86900 ng·h/mL
- AUC(0-inf) [23]: 4780 ng·h/mL
- AUC(0-inf) [24]: 20700 ng·h/mL
- half-life [25]: 1.1 h
- half-life [26]: 6.2 h
- half-life [27]: 12.1 h
- concentration at 24 h [28]: 4880 ng/g
- Activity (Mus musculus): Non-Toxic
- Activity (HBV genotype D): inactive
- Activity [29]: Active
- Activity [30]: inactive
- Drug metabolism [31]: Metabolite_Notdetected
